≈ marks a conversion by molar mass, not a printed value.
Tests used:
Type in all cases: functional
Klebsiella pneumoniae = assay: Minimum inhibitory concentration was evaluated in vitro against Klebsiella pneumoniae MGH2
Method in brief: (§1)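 Standard microtitration broth assay against a panel of 10 Gram-positive and Gram-negative organisms. MIC read in µg/mL and averaged over multiple experiments.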

Streptococcus pyogenes [1] = assay: Minimum inhibitory concentration was evaluated in vitro against Streptococcus pyogenes C 203; method in brief: as §1
Streptococcus pyogenes [2] = assay: Compounds were evaluated in vivo for antibacterial activity for mouse protection against Streptococcus pyogenes C 203 after oral administration; conditions: for ED50: Streptococcus pyogenes, C 203, po, read-out: PD50
Providencia rettgeri = assay: Minimum inhibitory concentration was evaluated in vitro against Providencia rettgeri M1771; method in brief: as §1
Streptococcus pyogenes [3] = assay: Antibacterial activity measured as mouse protection against Streptococcus pyogenes C 203 after subcutaneous administration; conditions: for ED50: Streptococcus pyogenes, C 203, sc, read-out: PD50
Escherichia coli [4] = assay: Antibacterial activity against Escherichia coli Vogel after oral administration in mouse; conditions: Escherichia coli, po; read-out: PD50
Staphylococcus aureus [5] = assay: Minimum inhibitory concentration was evaluated in vitro against Staphylococcus aureus H 228; method in brief: as §1
Enterobacter cloacae = assay: Minimum inhibitory concentration in vitro against Enterobacter cloacae MA 2646
Staphylococcus aureus [6] = assay: Minimum inhibitory concentration was evaluated in vitro against Staphylococcus aureus UC 76; method in brief: as §1
Pseudomonas aeruginosa = assay: Minimum inhibitory concentration was evaluated in vitro against Pseudomonas aeruginosa UI-18; method in brief: as §1
Escherichia coli [7] = assay: Antibacterial activity against Escherichia coli Vogel after subcutaneous administration in mouse; conditions: Escherichia coli, sc; read-out: PD50
Streptococcus pneumoniae = assay: Minimum inhibitory concentration was evaluated in vitro against Streptococcus pneumoniae SV-1; method in brief: as §1
Escherichia coli [8] = assay: Antibacterial activity in vitro against Escherichia coli Vogel; method in brief: as §1
Enterococcus faecalis = assay: Minimum inhibitory concentration was evaluated in vitro against Enterococcus faecalis MGH-2; method in brief: as §1
[9] = Klebsiella pneumoniae, read-out: MIC
[10] = Streptococcus pyogenes, read-out: MIC
[11] = Providencia rettgeri, read-out: MIC
[12] = Staphylococcus aureus, read-out: MIC
[13] = Enterobacter cloacae, read-out: MIC
[14] = Pseudomonas aeruginosa, read-out: MIC
[15] = Streptococcus pneumoniae, read-out: MIC
[16] = Escherichia coli, read-out: MIC
[17] = Enterococcus faecalis, read-out: MIC

Row | SMILES | MIC (Klebsiella pneumoniae; [9]) | MIC (Streptococcus pyogenes [1]; [10]) | ED50 (Streptococcus pyogenes [2]) | MIC (Providencia rettgeri; [11]) | ED50 (Streptococcus pyogenes [3]) | ED50 (Escherichia coli [4]) | MIC (Staphylococcus aureus [5]; [12]) | MIC (Enterobacter cloacae; [13]) | MIC (Staphylococcus aureus [6]; [12]) | MIC (Pseudomonas aeruginosa; [14]) | MIC (Streptococcus pneumoniae; [15]) | MIC (Escherichia coli [8]; [16]) | MIC (Enterococcus faecalis; [17]) | MIC (Streptococcus pyogenes [1]) | MIC (Staphylococcus aureus [6]) | also measured
1 | CCNCC1CCN(c2c(F)c(N)c3c(=O)c(C(=O)O)cn(C4CC4)c3c2F)C1 (configuration not stated) | 0.05 µg/mL (≈ 0.123 µM) | 0.013 µg/mL (≈ 0.032 µM) | 5 mg/kg | 0.1 µg/mL (≈ 0.246 µM) | 3 mg/kg | 16 mg/kg | 0.013 µg/mL (≈ 0.032 µM) | 0.05 µg/mL (≈ 0.123 µM) | 0.003 µg/mL (≈ 0.00738 µM) | 0.2 µg/mL (≈ 0.492 µM) | 0.003 µg/mL (≈ 0.00738 µM) | 0.05 µg/mL (≈ 0.123 µM) | 0.025 µg/mL (≈ 0.0615 µM) |  |  | ED50 (Escherichia coli [7]): 2 mg/kg
2 | CCN[C@@H](C)[C@@H]1CCN(c2c(F)c(N)c3c(=O)c(C(=O)O)cn(C4CC4)c3c2F)C1 (stereo in doubt; 32H-S,S) |  |  |  |  |  |  |  |  |  |  |  | 0.2 µg/mL (≈ 0.476 µM) |  | 0.2 µg/mL (≈ 0.476 µM) | 0.05 µg/mL (≈ 0.119 µM) | MIC (Klebsiella pneumoniae): 0.4 µg/mL (≈ 0.951 µM); PD50 (Streptococcus pyogenes [2]): 13 mg/kg; MIC (Providencia rettgeri): 1.6 µg/mL (≈ 3.81 µM); PD50 (Streptococcus pyogenes [3]): 9 mg/kg; MIC (Staphylococcus aureus [5]): 0.1 µg/mL (≈ 0.238 µM); MIC (Enterobacter cloacae): 0.4 µg/mL (≈ 0.951 µM); MIC (Pseudomonas aeruginosa): 3.1 µg/mL (≈ 7.37 µM); MIC (Streptococcus pneumoniae): 0.05 µg/mL (≈ 0.119 µM); MIC (Enterococcus faecalis): 0.2 µg/mL (≈ 0.476 µM)
3 | CN[C@H](C)[C@@H]1CCN(c2cc3c(cc2F)c(=O)c(C(=O)O)cn3C2CC2)C1 | 0.4 µg/mL (≈ 1.07 µM) | 0.05 µg/mL (≈ 0.134 µM) | 36 mg/kg | 0.8 µg/mL (≈ 2.14 µM) | 3 mg/kg |  | 0.2 µg/mL (≈ 0.536 µM) | 0.2 µg/mL (≈ 0.536 µM) | 0.05 µg/mL (≈ 0.134 µM) | 1.6 µg/mL (≈ 4.28 µM) | 0.05 µg/mL (≈ 0.134 µM) | 0.1 µg/mL (≈ 0.268 µM) | 0.2 µg/mL (≈ 0.536 µM) |  |  | 
4 | NC1CCN(c2c(F)cc3c(=O)c(C(=O)O)cn(C4CC4)c3c2F)C1 (configuration not stated) |  |  | 8 mg/kg | 0.05 µg/mL (≈ 0.143 µM) | 2 mg/kg | 1 mg/kg |  | 0.025 µg/mL (≈ 0.0716 µM) |  | 0.1 µg/mL (≈ 0.286 µM) |  |  | 0.05 µg/mL (≈ 0.143 µM) |  |  | 
5 | CCN[C@H](C)[C@@H]1CCN(c2nc3c(cc2F)c(=O)c(C(=O)O)cn3-c2ccc(F)cc2F)C1 | 1.6 µg/mL (≈ 3.47 µM) | 0.2 µg/mL (≈ 0.434 µM) | 10 mg/kg | 3.1 µg/mL (≈ 6.73 µM) | 6 mg/kg |  | 0.2 µg/mL (≈ 0.434 µM) | 0.8 µg/mL (≈ 1.74 µM) | 0.05 µg/mL (≈ 0.109 µM) | 3.1 µg/mL (≈ 6.73 µM) | 0.2 µg/mL (≈ 0.434 µM) | 0.8 µg/mL (≈ 1.74 µM) | 0.4 µg/mL (≈ 0.869 µM) |  |  | 
6 | CCn1cc(C(=O)O)c(=O)c2cc(F)c(N3CCC(N)C3)c(F)c21 (configuration not stated) | 0.1 µg/mL (≈ 0.296 µM) |  | 21 mg/kg | 0.1 µg/mL (≈ 0.296 µM) | 7 mg/kg | 3 mg/kg | 0.2 µg/mL (≈ 0.593 µM) |  | 0.05 µg/mL (≈ 0.148 µM) | 0.2 µg/mL (≈ 0.593 µM) |  | 0.05 µg/mL (≈ 0.148 µM) |  |  |  | ED50 (Escherichia coli [7]): 1 mg/kg
7 | CCN[C@@H](C)[C@@H]1CCN(c2c(F)c(N)c3c(=O)c(C(=O)O)cn(C4CC4)c3c2F)C1 (stereo in doubt; 32H-S,R) |  |  |  |  |  |  |  |  |  |  |  |  |  | 0.013 µg/mL (≈ 0.0309 µM) | 0.003 µg/mL (≈ 0.00714 µM) | MIC (Klebsiella pneumoniae): 0.1 µg/mL (≈ 0.238 µM); PD50 (Streptococcus pyogenes [2]): 6 mg/kg; MIC (Providencia rettgeri): 0.4 µg/mL (≈ 0.951 µM); PD50 (Streptococcus pyogenes [3]): 3 mg/kg; MIC (Staphylococcus aureus [5]): 0.013 µg/mL (≈ 0.0309 µM); MIC (Enterobacter cloacae): 0.1 µg/mL (≈ 0.238 µM); MIC (Pseudomonas aeruginosa): 0.8 µg/mL (≈ 1.9 µM); MIC (Streptococcus pneumoniae): 0.013 µg/mL (≈ 0.0309 µM); MIC (Escherichia coli [8]): 0.1 µg/mL (≈ 0.238 µM); MIC (Enterococcus faecalis): 0.025 µg/mL (≈ 0.0595 µM)
8 | CC(N)C1CCN(c2c(F)cc3c(=O)c(C(=O)O)cn(C4CC4)c3c2C(F)(F)F)C1 (stereo in doubt; 36F-R,R) |  |  |  | 0.8 µg/mL (≈ 1.87 µM) |  |  |  | 0.4 µg/mL (≈ 0.936 µM) |  |  |  |  |  | 0.1 µg/mL (≈ 0.234 µM) | 0.025 µg/mL (≈ 0.0585 µM) | MIC (Klebsiella pneumoniae): 0.8 µg/mL (≈ 1.87 µM); PD50 (Streptococcus pyogenes [2]): 3 mg/kg; PD50 (Streptococcus pyogenes [3]): 2 mg/kg; MIC (Staphylococcus aureus [5]): 0.1 µg/mL (≈ 0.234 µM); MIC (Pseudomonas aeruginosa): 6.3 µg/mL (≈ 14.7 µM); MIC (Streptococcus pneumoniae): 0.1 µg/mL (≈ 0.234 µM); MIC (Escherichia coli [8]): 0.8 µg/mL (≈ 1.87 µM); MIC (Enterococcus faecalis): 0.2 µg/mL (≈ 0.468 µM)
9 | CCNCC1CCN(c2c(F)cc3c(=O)c(C(=O)O)cn(C4CC4)c3c2C(F)(F)F)C1 (configuration not stated) |  |  | 2 mg/kg |  | 1 mg/kg | 5 mg/kg |  |  | 0.025 µg/mL (≈ 0.0566 µM) |  |  |  |  |  |  | ED50 (Escherichia coli [7]): 2 mg/kg
10 | C[C@H](N)[C@H]1CCN(c2c(F)c(N)c3c(=O)c(C(=O)O)cn(C4CC4)c3c2F)C1 (stereo in doubt; 32F-S,S) | 0.1 µg/mL (≈ 0.255 µM) |  | > 25 mg/kg | 0.4 µg/mL (≈ 1.02 µM) | 7 mg/kg |  | 0.025 µg/mL (≈ 0.0637 µM) | 0.05 µg/mL (≈ 0.127 µM) |  | 0.4 µg/mL (≈ 1.02 µM) | 0.025 µg/mL (≈ 0.0637 µM) | 0.05 µg/mL (≈ 0.127 µM) | 0.05 µg/mL (≈ 0.127 µM) | 0.05 µg/mL (≈ 0.127 µM) | 0.013 µg/mL (≈ 0.0331 µM) | 
11 | CN[C@@H](C)[C@H]1CCN(c2nc3c(cc2F)c(=O)c(C(=O)O)cn3C2CC2)C1 | 0.4 µg/mL (≈ 1.07 µM) | 0.4 µg/mL (≈ 1.07 µM) | 23 mg/kg | 0.8 µg/mL (≈ 2.14 µM) | 15 mg/kg |  | 0.8 µg/mL (≈ 2.14 µM) | 0.4 µg/mL (≈ 1.07 µM) | 0.2 µg/mL (≈ 0.534 µM) | 3.1 µg/mL (≈ 8.28 µM) | 0.4 µg/mL (≈ 1.07 µM) | 0.2 µg/mL (≈ 0.534 µM) | 0.8 µg/mL (≈ 2.14 µM) |  |  | 
12 | CN[C@H](C)[C@@H]1CCN(c2c(F)cc3c(=O)c(C(=O)O)cn(C4CC4)c3c2C(F)(F)F)C1 | 1.6 µg/mL (≈ 3.62 µM) | 0.05 µg/mL (≈ 0.113 µM) | 3 mg/kg | 3.1 µg/mL (≈ 7.02 µM) | 2 mg/kg |  | 0.05 µg/mL (≈ 0.113 µM) | 0.4 µg/mL (≈ 0.906 µM) | 0.025 µg/mL (≈ 0.0566 µM) | 6.3 µg/mL (≈ 14.3 µM) | 0.05 µg/mL (≈ 0.113 µM) | 0.2 µg/mL (≈ 0.453 µM) | 0.1 µg/mL (≈ 0.227 µM) |  |  | 
